Hits are enriched below; roughly 0.77% of the tested compounds scored in any of these assays.
hIAP activ = human IAP activators, primary screen, biochemical, luminescence, uHTS | Intestinal-type alkaline phosphatase (Homo sapiens), P09923 | purified human IAP, CDP-Star luminescence, 30 min; active compounds read high; 1 = vehicle-only enzyme, 0 = enzyme-free background | activation factor at 10 µM | 330,000 tested, 0.16% active;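 active means activation factor of the enzyme at least 2-fold when tested at 20 µM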
Target sequence (P09923 whole entry, looked up): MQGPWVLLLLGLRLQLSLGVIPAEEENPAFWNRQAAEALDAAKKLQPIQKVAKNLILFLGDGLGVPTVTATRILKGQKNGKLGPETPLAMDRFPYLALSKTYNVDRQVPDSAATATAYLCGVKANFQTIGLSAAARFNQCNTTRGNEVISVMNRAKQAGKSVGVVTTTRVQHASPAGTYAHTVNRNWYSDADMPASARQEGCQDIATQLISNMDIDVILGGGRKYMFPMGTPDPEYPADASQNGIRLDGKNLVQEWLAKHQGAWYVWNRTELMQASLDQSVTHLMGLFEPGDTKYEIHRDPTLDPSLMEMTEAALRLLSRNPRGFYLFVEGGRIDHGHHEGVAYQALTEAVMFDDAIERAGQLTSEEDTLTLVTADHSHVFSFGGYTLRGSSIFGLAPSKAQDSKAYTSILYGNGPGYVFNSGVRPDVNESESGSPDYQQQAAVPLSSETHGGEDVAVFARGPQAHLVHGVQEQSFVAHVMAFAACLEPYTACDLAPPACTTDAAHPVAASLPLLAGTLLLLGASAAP
mIAP block = inhibitors of mouse IAP, primary screen, biochemical, luminescence, uHTS; intestinal alkaline phosphatase [Mus musculus]; purified mouse IAP, CDP-Star luminescence, 30 min; inhibition, % at 10 µM; 330,000 tested, 0.2% active; AID 2806, 2010;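 active means inhibition of at least 40% at 10 µM in the primary screen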;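 further: plate controls were DMSO with enzyme for no effect and no enzyme wells for full effect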
bIAP inh = bovine intestinal alkaline phosphatase inhibitors, primary screen, selectivity assay for TNAP inhibitor project, biochemical, bovine IAP, CDP-star luminescence; purified bovine IAP, 30 min; 190,000 tested, under 10 active; inhibition, % at 20 µM; AID 1019, 2008; alkaline phosphatase, intestinal [Bos taurus];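 active means over 50% inhibition of intestinal alkaline phosphatase at 20 µM in the single-dose screen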
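Incubation: 30 min reaction at room temperature / Material: purified bovine intestinal alkaline phosphatase (IAP) enzyme / Input: enzyme at 1/65,000,000 dilution / Dosing: 20 µM single dose / Signal: CDP-star luminescence signal / Reagent: CDP-star chemiluminescent phosphatase substrate, 30 µM final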
mIAP activ = activators of mouse IAP, primary screen, biochemical, luminescence, uHTS; muIAP, CDP-Star luminescence, 30 min; active compounds read high; 1 = vehicle-only enzyme signal, 0 = enzyme-free wells; activation factor at 10 µM; 330,000 tested, 0.24% active; AID 2805, 2010;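 active means activation factor of at least 2 at 20 µM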
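Assay system: mouse IAP enzyme; reagent: chemiluminescent substrate CDP-Star; dosing: test compounds delivered from DMSO solution; schedule: 30 min at room temperature; measured by: luminescence from enzymatic CDP-Star hydrolysis; controls: DMSO-only wells and no-enzyme negative control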
hIAP inh = human IAP inhibitors, primary screen, biochemical, luminescence, uHTS; Intestinal-type alkaline phosphatase (Homo sapiens), P09923; purified IAP, CDP-Star luminescence, 30 min; inhibition, % at 10 µM; 330,000 tested, 0.12% active; AID 2544, 2010;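 active means inhibition reaching a set limit with compound at 10 µM in the primary screen, cut at about 35% in these data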;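 further: plate controls were DMSO wells with enzyme for no effect and no-enzyme buffer wells for full effect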
bIAP act = bovine intestinal alkaline phosphatase activators, primary screen, biochemical, bovine IAP, CDP-star luminescence. alkaline phosphatase, intestinal [Bos taurus]. purified bovine IAP, 30 min; active compounds read high; fold of DMSO-control signal, blank-subtracted. activation factor at 20 µM. 200,000 tested, 0.17% active. AID 1016, 2008;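 active means activation factor of 2 or more at 20 µM, a signal rise over negative controls twice the positive control's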
mIAP inh conf = inhibitors of mouse IAP, confirmation, biochemical, luminescence, single concentration | purified mouse IAP, CDP-Star luminescence, 30 min | 11,000 tested, 4.7% active | shares compounds with mIAP block | inhibition, % at 10 µM;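 active means inhibition of at least 40% at 10 µM in either of the two replicates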;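 further: plate controls were DMSO wells with enzyme for no effect and buffer wells lacking enzyme for full effect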
Active calls of the source: *; i = inactive; . = not tested or not shown.

SMILES | hIAP activ | mIAP block | bIAP inh | mIAP activ | hIAP inh | bIAP act | mIAP inh conf
CN1C(=O)/C(=C/c2ccc(C(F)(F)F)cc2)Sc2ccc(C(=O)N3CCN(c4ccccn4)CC3)cc21 | 0.927 | -7.6 | . | 1.08 | 7.3 | . | .
O=C(N/N=C/c1ccccc1Br)c1cccc(S(=O)(=O)N2CCOCC2)c1 | 1.09 | -11.4 | . | 1.11 | -9.2 | . | .
Cc1ccc(-c2nc(CS(=O)(=O)CC(=O)N3CC(C)CC(C)C3)c(C)o2)cc1 (stereo not given) | 0.733 | 11.3 | -4.7 | 0.887 | 26.7 | 1 | .
COc1ccc(Cl)cc1-n1c(=S)sc2c(=O)[nH]c(SCC(=O)NCCC(C)C)nc21 | 1.07 | 7.6 | . | 0.924 | -6.9 | . | .
CC(C)(C)n1ncc2c(=O)n(Cc3ccc(Cl)cc3Cl)cnc21 | 0.937 | 4.2 | 9.3 | 0.958 | 6.3 | 0.9 | .
Cc1cc(-c2csc(NC(=O)c3ccc(=O)[nH]c3)n2)c(C)n1Cc1ccco1 | 0.935 | 48.2* | . | 0.518 | 6.5 | . | 65.4*
COc1ccccc1NS(=O)(=O)c1cccc(NC(=O)NCCCl)c1 | 1.09 | -7.9 | . | 1.08 | -8.9 | . | .
Cc1ccc(S(=O)(=O)N(C)C)cc1NC(=O)Nc1ccccc1F | 1.43 | -58.1 | . | 1.58 | -43.4 | . | .
CC(=O)c1ccc2c(c1)C1C=CCC1C(C(=O)O)N2 (stereo not given) | 0.878 | 47.3* | -6.8 | 0.527 | 12.2 | 1.1 | 58.6*
NC(=O)C(CC(=O)O)NC(=O)[C@@H]1CCCCNc2c(I)cc([N+](=O)[O-])cc2C(=O)N[C@@H](CO)C(=O)NCC(=O)N1 (stereo not given in full) | . | . | 7.2 | . | . | 0.9 | .
O=C(O)c1ccccc1NS(=O)(=O)c1ccc2c3c(cccc13)C(=O)N2 | 0.852 | 8.1 | 5.1 | 0.919 | 14.8 | 0.9 | .
Cc1ccc(C)c(CN2CCC(CNC(=O)Nc3cccc(Cl)c3C)CC2)c1 | 1.66 | -444.9 | . | 5.45* | -66.0 | . | -147.2
CN(Cc1ccco1)C(=O)C(Cc1ccccc1)NS(=O)(=O)c1ccc2c(c1)CCC(=O)N2 (stereo not given) | 1.01 | 0.8 | -2.4 | 0.992 | -1.4 | 1 | .
CCOP(=O)(OCC)c1nc(-c2ccccc2)oc1NCc1ccccc1 | 1.03 | 3.2 | 27.5 | 0.968 | -2.7 | 0.7 | .
CC(=O)NN1C(=O)/C(=C/c2ccc(Br)o2)SC1=S | 1.03 | 67.2* | 17.2 | 0.328 | -2.6 | 0.8 | 74.9*
O=C(c1cc(NC(=O)C23CC4CC(CC(C4)C2)C3)cc(NC(=O)C23CC4CC(CC(C4)C2)C3)c1)N1CCCCC1 | 0.935 | -106.2 | 13.3 | 2.06* | 6.5 | 0.9 | -106.3
CS(=O)(=O)c1ccc(C(=O)Nc2nc(-c3ccco3)c(-c3ccco3)s2)cc1 | 0.963 | 59.9* | . | 0.401 | 3.7 | . | 69.5*
O=C(CSc1nnc(-c2ccco2)c(-c2ccco2)n1)Nc1ccccc1 | 0.904 | 45.3* | 12.9 | 0.547 | 9.6 | 0.9 | 54.0*
CS(=O)(=O)N1CCN(c2ccccc2NC(=O)c2ccc3ccccc3c2)CC1 | 1.04 | 3.3 | 19.3 | 0.967 | -4.2 | 0.8 | .
CCOC(=O)c1ccc(N2CCN(c3ccccc3F)CC2)c(NC(=O)Nc2ccccc2)c1 | 1.42 | i | 2.8 | 6.6* | -41.7 | 1 | -213.6
CCc1ccc(NC(=O)NC2CCCCCCC2)cc1 | 1.56 | -171.7 | . | 2.72* | -56.4 | . | -213.4
O=c1cc(-c2ccc(O)cc2)oc2cc(O)c(C3OC(CO)C(O)C(O)C3O)c(O)c12 (stereo not given) | 0.999 | 50.5* | 11.1 | 0.495 | 0.1 | 0.9 | 47.2*
Cc1ccc(NC(=O)C2C(=O)N(C)c3ccccc32)cc1 (stereo not given) | 0.914 | 7.8 | 18.0 | 0.922 | 8.6 | 0.8 | .
COc1cc(/C=N/NC(=O)c2ccc(N(C)S(=O)(=O)c3ccccc3)cc2)cc(OC)c1OC | 0.896 | -3.7 | 9.6 | 1.04 | 10.4 | 0.9 | .
COc1ccc(S(=O)(=O)N(C)C[C@H]2Oc3ccc(NC(=O)Nc4ccccc4)cc3C(=O)N([C@H](C)CO)C[C@@H]2C)cc1 | 0.984 | -208.1 | . | 3.08* | 1.6 | . | -114.6
SMILES | hIAP activ | mIAP block | bIAP inh | mIAP activ | hIAP inh | bIAP act | mIAP inh conf
CCOc1ccc(CCNC(=O)c2cc(-c3ccccc3)c(N3CCOCC3)s2)cc1 | 1.2 | -221.9 | . | 3.22* | -20.1 | . | -109.5
C[C@@H]1CN([C@H](C)CO)C(=O)c2cc(NC(=O)Nc3ccc(C(F)(F)F)cc3)ccc2O[C@H]1CN(C)S(=O)(=O)c1cccs1 | 0.999 | -68.9 | . | 1.69 | 0.1 | . | .
CCn1cc(CN2CCN(CCC(C)C)C(CCO)C2)c2ccccc21 (stereo not given) | 1.17 | 7.7 | . | 0.923 | -16.5 | . | .
O=C(NCCO)Nc1ccc2nc(-c3ccco3)c(-c3ccco3)nc2c1 | 1.06 | 41.8* | 7.3 | 0.582 | -5.7 | 0.9 | 49.3*
Cc1ccc(S(=O)(=O)Nc2ccc(NC(=O)/C=C/C(=O)O)cc2)cc1 | 0.959 | 0.5 | -9.4 | 0.995 | 4.1 | 1.1 | .
NC(=O)CC1Nc2cccc3cccc(c23)NC1=O (stereo not given) | 1.17 | 40.8* | 5.0 | 0.592 | -16.9 | 0.9 | 50.4*
Cc1ccc(NC(=O)NCC2CCN(Cc3cc(C)ccc3Cl)CC2)c(C)c1 | 1.49 | -390.6 | -9.1 | 4.91* | -49.0 | 1.1 | -86.8
O=C(Nc1ccc(F)cc1)Nc1cc(OCC(F)(F)F)cc(OCC(F)(F)F)c1 | 1.34 | -356.0 | 29.4 | 4.56* | -34.0 | 0.7 | -110.6
N/C(=N\OC(=O)CSc1ccccc1)c1cccc([N+](=O)[O-])c1 | 0.994 | 5.1 | 1.1 | 0.949 | 0.6 | 1 | .
Cc1ccc(C)n1-c1cccc(S(=O)(=O)N2CCOCC2)c1 | 0.878 | 6.9 | 2.9 | 0.931 | 12.2 | 1 | .
O=C(O)CNC(=O)c1ccccc1F | 0.944 | 4.8 | 5.5 | 0.952 | 5.6 | 0.9 | .
C#CCOCCOCCOCCNc1nc(N2CCN(C(=O)CCCCCCCCCCNC(=O)[C@H]([C@@H](C)CC)n3cc(CCCCCN)nn3)CC2)nc(N2CCN(C(=O)CCCCCCCCCCNC(=O)[C@@H]([C@H](C)CC)n3cc(CCCCCN)nn3)CC2)n1 | 0.967 | i | . | 6.62* | 3.3 | . | i
COc1cc2c(cc1OC)C(C)N(C(=O)Nc1ccccc1)CC2 (stereo not given) | 0.938 | 1.9 | . | 0.981 | 6.2 | . | .
COC(=O)c1cc(O)cc(OC)c1Oc1cc(C)cc(O)c1C(=O)O | 0.951 | 52.8* | . | 0.472 | 4.9 | . | 67.0*
O=C1N=c2ccccc2=C1c1sc(=S)n(NC(=O)c2ccccc2)c1O | 1.25 | 63.6* | . | 0.364 | -25.1 | . | 64.4*
Cc1ccc(NC(=O)C2CC(=O)n3c(nc4ccccc43)N2)cc1Cl (stereo not given) | 1.92 | -258.2 | -136.4 | 3.58* | -91.5 | 2.4* | -125.1

Screens (PubChem BioAssay)
